This note sets out measurements from ChEMBL document CHEMBL4330070, “Design and synthesis of novel pyrimidine derivatives as potent antitubercular agents” (Eur J Med Chem, 2019).

Calls of active or inactive are those of the source. No cut-off for these calls is given here.

The subject of data set [1] is Mycobacterium tuberculosis. The experiment in a line: Antimicrobial activity against autoluminescent Mycobacterium tuberculosis H37Ra assessed as test compound concentration causing ratio of drug treated RLU/untreated RLU less than 10% measured every day up to 6 days by luminometric method. As to conditions: 144 h. It counts as functional. In outline:
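Autoluminescent marker-free H37Ra (UAIRa) grown in 7H9 with OADC and 0.05% Tween 80 until RLU exceeded 5 million/mL, then diluted to 10,000-50,000 RLU/mL in 7H9 without Tween 80. Compounds tested as 2-fold dilutions from 100 to 0.625 µg/mL, with DMSO 2% and rifampicin 1 µg/mL controls. RLU read daily to day 6. MIC is the lowest concentration giving RLU drug/DMSO below 10%.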

For data set [2], the system named is Mycobacterium tuberculosis. The experiment in a line: Antimicrobial activity against autoluminescent Mycobacterium tuberculosis H37Ra infected in BALB/c mouse assessed as reduction in bacterial burden in lung at 200 mg/kg administered daily via gavage for 5 days and measured on day 6 by luminometric method. The data set is classed as functional, organism-based. A digest of the protocol:
(§1)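 Mice grouped by similar RLU, four per group. Dosed by gavage daily from day 0 to day 5 in 0.5% CMC-Na, with vehicle, RIF 10 mg/kg and PZA 150 mg/kg controls. Lung or spleen burden read as log10 RLU, mean ± SD.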

Data set [3] is described as follows: Toxicity in Balb/c mouse infected with Mycobacterium tuberculosis H37Ra assessed as mouse death at 200 mg/kg administered daily via gavage for 5 days. It counts as organism-based. As to conditions: in vivo, po, 120 h. In outline: (§2)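 Female BALB/c mice aged 4-5 weeks infected by tail vein with autoluminescent H37Ra, four per group. Gavage daily from day 0 to day 5 in 0.5% CMC-Na vehicle. Deaths recorded over the 6-day treatment period and reported as percent survival.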

Data set [4] relates to Mycobacterium tuberculosis. As to the kind of experiment: Synergistic antimicrobial activity against autoluminescent Mycobacterium tuberculosis H37Ra assessed as test compound concentration causing ratio of drug treated RLU/untreated RLU less than 10% by measuring FICI at 0.0625 to 2 times MIC after 7 days in presence of sulfamethoxazole by luminometric method. It counts as functional. A digest of the protocol: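 Exponential-phase UAIRa in 7H9 without Tween 80 at 10,000-50,000 RLU/mL. Compound at 2-fold dilutions from 2×MIC to MIC/16, each combined with sulfamethoxazole at 16, 8, 4 or 2 µg/mL, with a 2% DMSO control. RLU read after 7 days at 37 °C. MIC taken as RLU drug/DMSO below 10%. FICI is the sum of MIC in combination over MIC alone for each drug.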

Data set [5] in a line: Toxicity in Balb/c mouse infected with Mycobacterium tuberculosis H37Ra assessed as mouse death at 300 mg/kg administered daily via gavage for 5 days. The data set is classed as organism-based. Particulars: in vivo, po, 120 h. In outline:
as §2

Data set [6] has as its system Mycobacterium tuberculosis. As to the kind of experiment: Antimicrobial activity against autoluminescent Mycobacterium tuberculosis H37Ra infected in BALB/c mouse assessed as reduction in bacterial burden in spleen at 200 mg/kg administered daily via gavage for 5 days and measured on day 6 by luminometric method. The data set is classed as functional, organism-based. A digest of the protocol: as §1

Data set [7] has as its system Mycobacterium tuberculosis. As to the kind of experiment: Antimicrobial activity against autoluminescent Mycobacterium tuberculosis H37Ra infected in BALB/c mouse assessed as reduction in bacterial burden in lung at 100 to 300 mg/kg administered daily via gavage for 5 days and measured on day 6 by luminometric method. The data set is classed as functional. A digest of the protocol: as §1

The subject of data set [8] is Mycobacterium tuberculosis. As to the kind of experiment: Antimicrobial activity against autoluminescent Mycobacterium tuberculosis H37Ra infected in BALB/c mouse assessed as reduction in bacterial burden in spleen at 100 to 300 mg/kg administered daily via gavage for 5 days and measured on day 6 by luminometric method. The data set is classed as functional. A digest of the protocol:
as §1

A short description of data set [9]: Toxicity in Balb/c mouse infected with Mycobacterium tuberculosis H37Ra assessed as mouse death at 100 mg/kg administered daily via gavage for 5 days. The data set is classed as organism-based. Particulars: in vivo, po, 120 h. In outline:
as §2

Data set [10] concerns Mycobacterium tuberculosis. The experiment in a line: Antimicrobial activity against autoluminescent Mycobacterium tuberculosis H37Ra infected in BALB/c mouse assessed as reduction in bacterial burden in spleen at 300 mg/kg administered daily via gavage for 5 days and measured on day 6 by luminometric method. It counts as functional, organism-based. In outline:
as §1

The test system of data set [11] is Mycobacterium tuberculosis. As to the kind of experiment: Antimicrobial activity against autoluminescent Mycobacterium tuberculosis H37Ra infected in BALB/c mouse assessed as reduction in bacterial burden in lung at 300 mg/kg administered daily via gavage for 5 days and measured on day 6 by luminometric method. The data set is classed as functional. A digest of the protocol: as §1

For orientation: MIC means the lowest concentration found to suppress growth.

For the compound `Cc1cc(Nc2ncc(Cl)c(Nc3ccccc3S(=O)(=O)C(C)C)n2)c(OC(C)C)cc1N1CCN(C)CC1`, in data set [1], the MIC was 18 µM.
The same measure, in the same setting: the same measure for `Cc1cc(Nc2ncc(Cl)c(NC34CC5CC(CC(C5)C3)C4)n2)c(OC(C)C)cc1C1CCNCC1`: 20 µM.
The same measure, in the same setting: as for `CC(C)S(=O)(=O)c1ccccc1Nc1nc(Nc2ccc(C#N)c(F)c2)ncc1Cl`, the figure is over 200 µM.
For the compound `Cc1cc(Nc2ncc(Cl)c(NCCc3ccccc3)n2)c(OC(C)C)cc1C1CCNCC1`, the MIC in data set [1] turned out to be 5 µM. The result in data set [2] and in data set [6] was Active. Besides, the Activity entry in data set [3] and in data set [5] was “Non-Toxic” throughout. The “fractional inhibitory concentration index (FICI)” value in data set [4] is listed as 0.74.
In the case of `Cc1cc(Nc2ncc(Cl)c(Nc3ccccc3S(=O)(=O)C(C)C)n2)c(OC(C)C)cc1N1CCOCC1`, the MIC in data set [1] was over 150 µM.
The same measure, in the same setting: the same measure for `COc1ccc(-c2cc(Nc3nc(Nc4cc(C)c(C5CCNCC5)cc4OC(C)C)ncc3Cl)ccc2OC)cc1`: 17 µM; for `Cc1cc(Nc2ncc(Cl)c(NC3CCCCC3)n2)c(OC(C)C)cc1C1CCNCC1`: 11 µM; for `Cc1cc(Nc2ncc(Cl)c(Nc3ccc(O)cc3)n2)c(OC(C)C)cc1C1CCNCC1`: 10 µM.
Same read-out and setting: as for `CC(C)S(=O)(=O)c1ccccc1Nc1nc(Nc2ccccc2C#N)ncc1Cl`, the figure is over 200 µM; as for `Cc1cc(Nc2ncc(Cl)c(NCCc3cccs3)n2)c(OC(C)C)cc1C1CCNCC1`, 10 µM; as for `Cc1cc(Nc2ncc(Cl)c(Nc3ccc(C(N)=O)cc3)n2)c(OC(C)C)cc1C1CCNCC1`, 20 µM.
On the same count and under the same terms, the same measure for `Cc1cc(Nc2ncc(Cl)c(Nc3ccccc3O)n2)c(OC(C)C)cc1C1CCNCC1`: at most 10 µM.
Regarding `Cc1cc(Nc2ncc(Cl)c(NC(C)(C)Cc3ccc4ccccc4c3)n2)c(OC(C)C)cc1C1CCNCC1`, the MIC in [1] was determined as 18 µM.
On the same count and under the same terms, as for `Cc1cc(Nc2ncc(Cl)c(NCc3ccccc3)n2)c(OC(C)C)cc1C1CCNCC1`, the figure is 10 µM; as for `Cc1cc(NS(=O)(=O)c2ccc(N)cc2)no1` [SULFAMETHOXAZOLE], 67 µM; as for `Cc1cc(Nc2ncc(Cl)c(NCCc3ccc(F)cc3)n2)c(OC(C)C)cc1C1CCNCC1`, 10 µM.
Still for that read-out and setting: as for `CC(C)S(=O)(=O)c1ccccc1Nc1nc(Nc2ccccc2OCCCN2CCOCC2)ncc1Cl`, the figure is over 150 µM; as for `CC(C)S(=O)(=O)c1ccccc1Nc1nc(Nc2ccccc2O)ncc1Cl`, over 200 µM; as for `Cc1cc(Nc2ncc(Cl)c(Nc3ccccc3S(=O)(=O)C(C)C)n2)c(OC(C)C)cc1N1CCNCC1`, 9 µM.
Still for that read-out and setting: as for `Cc1cc(Nc2ncc(Cl)c(N3CCCc4ccccc43)n2)c(OC(C)C)cc1C1CCNCC1`, the figure is 20 µM.
Turning to `Cc1cc(Nc2ncc(Cl)c(Nc3cccc4ccccc34)n2)c(OC(C)C)cc1C1CCNCC1`, the MIC in data set [1] worked out at 5 µM. In addition, the Activity in data set [7] is recorded as 2 log10RLU; in data set [8] it was 0.5 log10RLU; in [9], “Non-Toxic”; in data set [5], “Non-Toxic”. Moreover, in data set [4], the “fractional inhibitory concentration index (FICI)” value is given as 0.74.
For `CC(C)S(=O)(=O)c1ccccc1Nc1nc(Nc2ccc(C(N)=O)cc2)ncc1Cl`, in data set [1], the MIC is over 200 µM.
For the compound `CC(C)S(=O)(=O)c1ccccc1Nc1nc(Nc2ccc(Cl)cc2)ncc1Cl`, the MIC in data set [1] was over 200 µM.
On the same count and under the same terms, as for `Cc1cc(Nc2ncc(Cl)c(Nc3cccc(-c4ccccc4)c3)n2)c(OC(C)C)cc1C1CCNCC1`, the figure is 19 µM; as for `Cc1cc(Nc2ncc(Cl)c(N[C@H](C)c3ccccc3)n2)c(OC(C)C)cc1C1CCNCC1`, 10 µM.
Regarding `Cc1cc(Nc2ncc(Cl)c(Nc3ccccc3S(=O)(=O)C(C)C)n2)c(OC(C)C)cc1C1CCNCC1` [CERITINIB], the MIC in data set [1] came out at 9 µM. The outcome in [10] was inactive. Further, the “fractional inhibitory concentration index (FICI)” value in [4] was 0.74. The values for the Activity entry in data set [5] and in data set [11] were “Toxic” and 1 log10RLU, respectively.
On to `COc1ccc(CCNc2nc(Nc3cc(C)c(C4CCNCC4)cc3OC(C)C)ncc2Cl)cc1`, for which, in data set [1], the minimal inhibitory concentration (MIC) amounted to 5 µM. The result in data set [2] and in [6] was inactive. Besides, the Activity result in data set [3] is listed as “Toxic”. Further, the “fractional inhibitory concentration index (FICI)” value in data set [4] is reported as 1.24.
For `COc1ccc(Nc2ncc(Cl)c(Nc3ccccc3S(=O)(=O)C(C)C)n2)cc1`, in data set [1], the minimum inhibitory concentration (MIC) is over 200 µM.
With `Cc1cc(Nc2ncc(Cl)c(Nc3cc(C(F)(F)F)cc(C(F)(F)F)c3)n2)c(OC(C)C)cc1C1CCNCC1`, the MIC in data set [1] worked out at 17 µM.
Still for that read-out and setting: as for `Cc1cc(Nc2ncc(Cl)c(Nc3ccc4ccccc4c3)n2)c(OC(C)C)cc1C1CCNCC1`, the figure is 10 µM; as for `CC(C)S(=O)(=O)c1ccccc1Nc1nc(NCCc2ccc(Br)cc2)ncc1Cl`, over 150 µM.
The same measure, in the same setting: as for `COc1ccc(Nc2nc(Nc3cc(C)c(C4CCNCC4)cc3OC(C)C)ncc2Cl)cc1Br`, the figure is 9 µM; as for `Cc1cc(Cc2ncc(Cl)c(NCCc3ccc(O)cc3)n2)c(OC(C)C)cc1C1CCNCC1`, 10 µM.
